The record followed here is ChEMBL document CHEMBL1130056, “Novel and selective partial agonists of 5-HT3 receptors. 2. Synthesis and biological evaluation of piperazinopyridopyrrolopyrazines, piperazinopyrroloquinoxalines, and piperazinopyridopyrroloquinoxalines” (J Med Chem, 1997).

Each structure is given as a SMILES string.

Experiment [1] has as its target 5-hydroxytryptamine receptor 1B (Rattus norvegicus, UniProt P28564). The experiment is described as follows: Binding affinity towards 5-hydroxytryptamine 1B receptor was measured using [3H]5-HT as radioligand. The gist of the method: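 Rat frontal cortex and striatum membranes (0.8 mg protein/mL), 2 nM [3H]-5-OH-tryptamine, 1 μM spiperone, 50 nM mesulergine; 25 °C, 30 min; 50 mM Tris-HCl pH 7.4, 4 mM CaCl2, 10 μM pargyline. Nonspecific binding with 10 μM propranolol. Expressed as log IC50 ± SEM.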

A further experiment concerns NG108-15. Description: In Vitro 5-HT3 agonist activity on the [14C]guanidinium accumulation in NG 108-15 cells. The class given is functional, cell-based. Conditions: Murinae. Summed up:
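NG 108-15 cells grown 2 days, washed, then incubated 10 min at 37 °C in HEPES buffer pH 7.4 with 10 mM guanidinium chloride, 200–250 nCi [14C]guanidinium, 10 μM substance P and drug. After ice-cold choline wash, cells dissolved in NaOH and radioactivity counted. EC50 from triplicates per concentration; mean ± SEM of three determinations.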

For experiment [2], the system named is Rattus norvegicus. Description: In Vivo 5-HT3 antagonist activity in the Von Bezold-Jarisch reflex in rats after intravenous dose of 120 (ug/kg). It is filed as functional. The gist of the method: (§1)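 Urethane-anesthetized (1.25 g/kg ip) fasted male Crl:CD(SD)BR rats; heart rate from carotid cannula. Compound in saline iv via jugular vein, usually 5 min before 5-HT bolus (30 μg/kg iv).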

In experiment [3] the target is Serotonin 3 (5-HT3) receptor. Description: Binding affinity against 5-hydroxytryptamine 3 receptor was measured using [3H]granisetron as radioligand. It is filed as protein-complex assay.
For experiment [4], the system named is Rattus norvegicus. The experiment is described as follows: In Vivo 5-HT3 agonist activity in the Von Bezold-Jarisch reflex decrease in heart rate in rats at 120 (ug/kg) dose. The class given is functional. The gist of the method: (§2)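 Fasted male Crl:CD(SD)BR rats (280–320 g) under urethane (1.25 g/kg ip); heart rate from cannulated carotid artery. Compound in saline given iv via jugular cannula. Read-out is fall in heart rate as percent of pre-treatment baseline.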

In experiment [5] the target is 5-hydroxytryptamine receptor 2A (Bos taurus, UniProt Q75Z89). The experiment is described as follows: Binding affinity against 5-hydroxytryptamine 2A receptor was measured using [3H]ketanserin as radioligand. Summed up: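 Bovine frontal cortex membranes (0.6 mg protein/mL) with 0.8 nM [3H]ketanserin and 100 nM WB4101, 37 °C for 30 min, in 50 mM Tris-HCl pH 7.4 plus 5 mM MgCl2, 10 mM NaCl, 0.5 mM EDTA, 10 μM pargyline. 10 μM spiperone defined nonspecific binding. Reported as log IC50 ± SEM.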

In experiment [6] the test system is Rattus norvegicus. Description: In Vivo 5-HT3 agonist activity in the Von Bezold-Jarisch reflex decrease in heart rate in rats at 60 (ug/kg) dose. The class given is functional. Summed up:
as §2

The target in experiment [7] is 5-hydroxytryptamine receptor 1D (Sus scrofa, UniProt P79400). Description: Binding affinity against 5-hydroxytryptamine 1D receptor was measured using [3H]5-HT as radioligand. The gist of the method:
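Pig frontal cortex and striatum membranes (0.8 mg protein/mL), 2 nM [3H]-5-OH-tryptamine with 1 μM spiperone and 50 nM mesulergine, 25 °C, 30 min, 50 mM Tris-HCl pH 7.4, 4 mM CaCl2, 10 μM pargyline. Nonspecific binding with 10 μM 5-HT. Expressed as log IC50 ± SEM.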

The test system of experiment [8] is Rattus norvegicus. The experiment is described as follows: In Vivo 5-HT3 antagonist activity in the Von Bezold-Jarisch reflex in rats after intravenous dose of 60 (ug/kg). The class given is functional. Summed up: as §1

5-hydroxytryptamine receptor 2A, sequence (Q75Z89 whole entry): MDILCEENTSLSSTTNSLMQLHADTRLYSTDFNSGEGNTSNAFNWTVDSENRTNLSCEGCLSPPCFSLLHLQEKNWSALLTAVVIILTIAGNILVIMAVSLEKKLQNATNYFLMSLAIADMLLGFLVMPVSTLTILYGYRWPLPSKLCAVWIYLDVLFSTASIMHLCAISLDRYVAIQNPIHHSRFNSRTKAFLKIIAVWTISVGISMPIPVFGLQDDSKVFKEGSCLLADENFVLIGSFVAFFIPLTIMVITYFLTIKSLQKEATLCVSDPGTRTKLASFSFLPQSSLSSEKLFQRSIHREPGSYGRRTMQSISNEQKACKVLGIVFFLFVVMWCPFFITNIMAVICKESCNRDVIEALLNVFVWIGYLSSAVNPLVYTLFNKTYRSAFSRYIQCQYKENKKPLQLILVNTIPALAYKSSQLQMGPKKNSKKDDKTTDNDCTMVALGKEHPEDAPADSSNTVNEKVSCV
5-hydroxytryptamine receptor 1B, sequence (P28564 whole entry): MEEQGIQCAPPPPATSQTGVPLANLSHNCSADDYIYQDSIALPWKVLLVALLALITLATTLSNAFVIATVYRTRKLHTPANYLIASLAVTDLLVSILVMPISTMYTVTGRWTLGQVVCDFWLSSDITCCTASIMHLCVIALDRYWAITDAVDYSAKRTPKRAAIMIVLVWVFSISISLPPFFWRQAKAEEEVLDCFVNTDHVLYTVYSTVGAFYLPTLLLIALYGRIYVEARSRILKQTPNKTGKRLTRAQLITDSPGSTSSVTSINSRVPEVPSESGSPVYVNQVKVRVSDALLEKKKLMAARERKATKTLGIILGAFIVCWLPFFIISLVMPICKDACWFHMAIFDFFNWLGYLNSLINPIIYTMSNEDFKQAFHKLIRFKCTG
5-hydroxytryptamine receptor 1D, sequence (P79400 whole entry): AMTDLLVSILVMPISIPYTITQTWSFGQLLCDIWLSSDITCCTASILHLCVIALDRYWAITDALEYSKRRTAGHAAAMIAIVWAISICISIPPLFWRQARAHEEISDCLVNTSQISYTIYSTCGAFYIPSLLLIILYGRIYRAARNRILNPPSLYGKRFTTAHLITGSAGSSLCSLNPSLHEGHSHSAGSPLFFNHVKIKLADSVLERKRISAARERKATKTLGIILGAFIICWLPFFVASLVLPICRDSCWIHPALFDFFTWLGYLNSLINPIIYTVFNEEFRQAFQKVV

On to `c1ccc(CN2CCN(c3nc4cccnc4n4cccc34)CC2)cc1`, for which the IC50 is 13.2 µM in experiment [1] and 15.1 µM in experiment [5]. Moreover, it took 0.032 µM to reach a half-maximal effect in the experiment on NG108-15 (EC50). Also, the Inhibition in the experiment with Rattus norvegicus [2] is 40%; with Rattus norvegicus [4], 59%. In experiment [3], the “-Log IC50” value is recorded as 12.09.
Consider `c1ccc(CN2CCN(c3nc4ccccc4n4cccc34)CC2)cc1`, for which the IC50 in experiment [1] is 12.9 µM; in experiment [7] it was 24 µM; in experiment [5] it was 10.5 µM. In the experiment with NG108-15, this molecule gave an EC50 of 0.018 µM. Besides, the values for the Inhibition in the experiment on Rattus norvegicus [6] and with Rattus norvegicus [8] were 54% and 80%, respectively. Besides, the “-Log IC50” value in experiment [3] is reported as 9.45.
